Experimental data from ChEMBL document CHEMBL4396897, “Potent 5-Cyano-6-phenyl-pyrimidin-Based Derivatives Targeting DCN1-UBE2M Interaction” (J Med Chem, 2019).
Calls of active or inactive are those of the source.

Tests used:
[1] = biological target: T1, DCN1-like protein 1/NEDD8-conjugating enzyme Ubc12 (Homo sapiens) (UniProt Q96GG9+P61081); assay: Inhibition of DCN1-UBE2M protein-protein interaction in human PC9 cells assessed as increase in NQO1 accumulation at 3 uM incubated for 24 hrs by Western blot analysis; assay type: cell-based
T1 sequence (P61081 whole entry, looked up): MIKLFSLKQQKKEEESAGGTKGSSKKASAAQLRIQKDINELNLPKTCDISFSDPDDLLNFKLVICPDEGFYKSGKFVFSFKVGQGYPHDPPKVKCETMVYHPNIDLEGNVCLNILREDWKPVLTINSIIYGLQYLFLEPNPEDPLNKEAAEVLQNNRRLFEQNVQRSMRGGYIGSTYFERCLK
T1 sequence (Q96GG9 whole entry, looked up): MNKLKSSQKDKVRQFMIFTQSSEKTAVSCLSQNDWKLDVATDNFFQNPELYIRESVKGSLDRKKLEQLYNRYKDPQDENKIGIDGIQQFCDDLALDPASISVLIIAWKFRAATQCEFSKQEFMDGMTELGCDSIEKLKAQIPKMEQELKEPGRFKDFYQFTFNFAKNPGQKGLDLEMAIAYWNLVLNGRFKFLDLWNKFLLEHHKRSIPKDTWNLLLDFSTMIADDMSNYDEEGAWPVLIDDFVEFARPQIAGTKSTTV
How it was run: (§1)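 H1975 and PC9 cells seeded at 1×10⁶ cells, incubated overnight, then treated 24h with compound (0, 0.3, 1, 10 and 20 μM in methods; 3 μM also listed in text). Lysates cleared at 12,000×g, 20 min, 4°C, protein by BCA, SDS–PAGE, nitrocellulose, primary antibodies overnight at 4°C, HRP secondary, ECL. Densitometry normalised to GAPDH; three experiments.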

[2] = biological target: T1, DCN1-like protein 1/NEDD8-conjugating enzyme Ubc12 (Homo sapiens); assay: Inhibition of DCN1-UBE2M protein-protein interaction in human NCI-H1975 cells assessed as increase in HO-1 accumulation at 3 uM incubated for 24 hrs by Western blot analysis; assay type: cell-based; how it was run: as §1
[3] = biological target: T1, DCN1-like protein 1/NEDD8-conjugating enzyme Ubc12 (Homo sapiens); assay: Inhibition of DCN1-UBE2M protein-protein interaction in human PC9 cells assessed as increase in NRF2 accumulation at 3 uM incubated for 24 hrs by Western blot analysis; assay type: cell-based; how it was run: as §1
[4] = biological target: T2, NEDD8-activating enzyme E1 catalytic subunit (Homo sapiens) (UniProt Q8TBC4); assay: Inhibition of NEDD8-activating enzyme E1C (unknown origin) assessed as effect on NEDD8/UBE2M complex formation at 10 to 20 uM pre-incubated for 10 mins followed by Mg-ATP addition after 60 mins by SDS-PAGE analysis
T2 sequence (whole entry): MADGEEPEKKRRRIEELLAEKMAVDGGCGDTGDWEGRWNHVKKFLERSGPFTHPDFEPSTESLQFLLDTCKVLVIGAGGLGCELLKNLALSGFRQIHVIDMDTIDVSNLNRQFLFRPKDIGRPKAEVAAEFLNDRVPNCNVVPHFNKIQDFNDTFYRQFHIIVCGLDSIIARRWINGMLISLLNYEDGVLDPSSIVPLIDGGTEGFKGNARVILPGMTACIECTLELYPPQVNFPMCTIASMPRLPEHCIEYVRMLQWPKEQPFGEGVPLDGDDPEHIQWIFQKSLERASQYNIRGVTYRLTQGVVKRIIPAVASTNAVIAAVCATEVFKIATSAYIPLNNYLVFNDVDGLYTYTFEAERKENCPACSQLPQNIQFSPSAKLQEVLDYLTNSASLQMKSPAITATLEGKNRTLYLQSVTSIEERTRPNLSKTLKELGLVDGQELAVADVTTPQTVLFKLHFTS
How it was run: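 Cell-free NEDD8~UBE2M formation: NEDD8 E1 mixed with NEDD8, UBE2M and compound (10 and 20µM reference inhibitor, or 1, 10 and 100µM test compound) in reaction buffer, 10 min at room temperature. Started with Mg-ATP, incubated 60 min at 37°C, then 1mM DTT and non-reducing loading buffer added. Resolved on 12% SDS-PAGE.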

[5] = biological target: T1, DCN1-like protein 1/NEDD8-conjugating enzyme Ubc12 (Homo sapiens); assay: Inhibition of DCN1-UBE2M protein-protein interaction in human NCI-H1975 cells assessed as increase in NQO1 accumulation at 3 uM incubated for 24 hrs by Western blot analysis; assay type: cell-based; how it was run: as §1
[6] = biological target: T1, DCN1-like protein 1/NEDD8-conjugating enzyme Ubc12 (Homo sapiens); assay: Inhibition of DCN1-UBE2M protein-protein interaction in human NCI-H1975 cells assessed as increase in NRF2 accumulation at 3 uM incubated for 24 hrs by Western blot analysis; assay type: cell-based; how it was run: as §1
[7] = biological target: T1, DCN1-like protein 1/NEDD8-conjugating enzyme Ubc12 (Homo sapiens); assay: Inhibition of DCN1-UBE2M protein-protein interaction in human PC9 cells assessed as increase in HO-1 accumulation at 3 uM incubated for 24 hrs by Western blot analysis; assay type: cell-based; how it was run: as §1

Measured: inhibition

NS(=O)(=O)OC[C@@H]1C[C@@H](n2ccc3c(N[C@H]4CCc5ccccc54)ncnc32)C[C@@H]1O
active: [1] | [2] | [3] | [4] | [5] | [6] | [7]
